An excerpt weighted towards active compounds, which were near 1.9% of everything screened.
Ecoli rRNA inh: inhibitors of bacterial rRNA selective over humanized ribosomes; E. coli WT GFP vs humanized-ribosome RFP mutants, fluorescence, 24 h; active compounds read low; DMSO median 0, no signal -100; GFP signal change (wild-type ribosome), % (no concentration beside the values); hit rate 1.6% among 350,000; AID 720706;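 active = significant combined selectivity score with lowered wild-type GFP, culture density cut under 30%, mutant RFP and density less affected; inactive = any of these conditions unmet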
Cneo AK release: Cryptococcus neoformans lysis via adenylate kinase release. C. neoformans lysis, adenylate kinase release luminescence, 4 h; normalised: neutral wells 0, clomiphene wells 100. lysis activity, % at 15 µM. hit rate 0.2% among 360,000;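 active = mean lysis activity across replicates of at least 80%, whatever share of replicates individually reach that level; inactive = mean lysis activity below 80%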
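Assay system: log-phase C. neoformans yeast / Quantity: yeast cell density of 5 × 10^6 cells/mL / Medium: fresh YPD growth medium / Compound: single dose / Timing: static 4 h at 37 °C with compound, 1 h detection / Measured by: adenylate kinase release luminescence / Read-out: lysis from increased AK signal / Benchmarks: Clomiphene as positive lysis control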
RAD54 inh: RAD54 (human) branch migration inhibition | Q92698 | RAD54 Holliday junction branch migration, FAM/BHQ fluorescence | inhibition, % at 10.4 µM | hit rate 0.14% among 360,000;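 active = mean normalized replicate activity at least 40 and at least half of replicates scoring 40 or more; inconclusive = only one of the two criteria met; inactive = mean below 40 and under half of replicates reaching 40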;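 note: 0% = median of neutral control wells and 100% = median of positive control wells; inhibitors cause a drop in the FAM fluorescence signal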
Target sequence (Q92698 whole entry, looked up): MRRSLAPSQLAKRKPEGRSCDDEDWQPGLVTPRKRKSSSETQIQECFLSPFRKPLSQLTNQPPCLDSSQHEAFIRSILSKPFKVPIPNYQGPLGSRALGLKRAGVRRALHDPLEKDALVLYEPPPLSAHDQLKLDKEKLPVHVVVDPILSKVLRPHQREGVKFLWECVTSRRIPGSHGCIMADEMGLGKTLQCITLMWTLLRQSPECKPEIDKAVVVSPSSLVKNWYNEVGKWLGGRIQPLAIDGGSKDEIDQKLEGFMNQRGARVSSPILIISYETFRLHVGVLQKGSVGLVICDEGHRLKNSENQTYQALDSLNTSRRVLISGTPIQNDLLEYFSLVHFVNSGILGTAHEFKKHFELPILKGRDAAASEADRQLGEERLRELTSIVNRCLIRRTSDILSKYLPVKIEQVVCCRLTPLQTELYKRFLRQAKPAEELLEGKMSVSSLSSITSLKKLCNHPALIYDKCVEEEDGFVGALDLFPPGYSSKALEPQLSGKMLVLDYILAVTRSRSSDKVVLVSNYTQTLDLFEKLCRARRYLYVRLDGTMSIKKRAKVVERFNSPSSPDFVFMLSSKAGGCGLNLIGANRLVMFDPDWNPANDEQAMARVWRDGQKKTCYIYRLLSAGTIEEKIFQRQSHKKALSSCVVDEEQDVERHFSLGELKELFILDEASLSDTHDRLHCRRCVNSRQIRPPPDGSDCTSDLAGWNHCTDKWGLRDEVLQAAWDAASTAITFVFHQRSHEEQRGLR
RAD52 inh: blocks human RAD52 DNA annealing; hit rate 0.46% among 360,000; P43351; inhibition, % at 18.7 µM; AID 651710; recombinant RAD52 DNA annealing, FRET fluorescence;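 active = every replicate showing at least 50% inhibition; inconclusive = mean inhibition at least 50% but not in every replicate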
PglD inh: PglD (C. jejuni) enzyme inhibition; hit rate 0.098% among 360,000; AID 602405; inhibition, % at 12.5 µM; purified PglD enzyme, DTNB colorimetric CoA detection; in the data active = inhibition above about 16%, passing the limit was not always enough; inconclusive = no clear call, values can overlap the other calls
AID977621: growth inhibition of wild-type GFP E. coli, dose response, H69 mutant RFP, cherry-pick. shares compounds with Ecoli rRNA inh. E. coli wild-type GFP strain growth, fluorescence, 24 h. activity change, negative = inhibition at 50 µM. 1,900 tested, under 10 active. AID 977621;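 active = Wild-type ribosome reporter drop at least double the humanized mutant ribosome reporter drop, growth loss under a set limit; inconclusive = no clear call, values can overlap the other calls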;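 note: wild-type GFP and H69 mutant RFP strains grown together 50/50 in each well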
AID977628: E. coli growth inhibition, wild-type GFP versus h24 humanized RFP strain, dose response, h24 mutant RFP vs wild-type GFP, cherry-pick; shares compounds with Ecoli rRNA inh; E. coli WT GFP strain growth, fluorescence, 24 h; activity change, negative = inhibition at 50 µM; 1,900 tested, under 10 active; AID 977628;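 active = compound lowering the normal-ribosome reporter at least twice as much as the humanized-ribosome reporter, growth loss under a set limit; inconclusive = no clear call, values can overlap the other calls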;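 note: wild-type GFP and h24 humanized RFP strains co-cultured 1 to 1 per well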
The depositor's hits bear a star; ? = inconclusive; . = no result given.

SMILES	Ecoli rRNA inh	Cneo AK release	RAD54 inh	RAD52 inh	PglD inh	AID977621	AID977628
Cc1ccc(-c2cc[n+](Cc3ccccc3)cc2)cc1	-32*	.	.	12	.	-7.8	?
COc1ccc(-c2ccc3ccccc3n2)cc1OC	-34*	.	.	2	.	.	?
O=C(C[C@H]1CC[C@H]2[C@@H](COC[C@@H](O)CN2S(=O)(=O)c2ccc(Oc3ccccc3)cc2)O1)Nc1ccccc1	-8	13	1	3	2	.	.
Cc1cc2[nH]c3ccccc3c2cn1	8	0	20	-6	2	.	.
CCOC(=O)c1c(CN2CCN(CCO)CC2)n(C)c2cc(Br)c(OC)cc12	.	-3	35	.	-3	.	.
O=C(Cc1coc2ccc3ccccc3c12)NCc1ccccc1	-26*	0	-2	-12	2	-0.56	.
O=S1(=O)N[C@H](Cc2ccccc2)COc2cccc(N3CCC[C@H]3CO)c21	-22*	.	.	-9	.	-9.2	.
Cc1nc2ccccc2c2c(N)cccc12	6	.	.	-15	.	.	.
COCCOC(=O)N1C(=O)[C@@]2(c3cc(C#Cc4ccc(OC)cc4)ccc31)[C@H](C(=O)N1CCc3cc(OC)c(OC)cc3C1)[C@H]1C(=O)O[C@H](c3ccccc3)[C@H](c3ccccc3)N1[C@@H]2c1ccc(OCCO)cc1	.	0	.	-14	.	.	.
CC(C)NC(=O)N(C)C[C@H]1Oc2ccc(N(C)C)cc2C(=O)N(C)C[C@@H]1C	1	.	.	.	.	.	.
CC(=O)N(CCC1(c2ccc(C)cc2)CCOC(C(C)C)C1)Cc1ccco1 (stereo not given)	-20*	0	-4	-9	0	-14	.
COc1ccccc1Nc1nnc(SCC2CCCCO2)s1 (stereo not given)	-24	.	.	-9	.	.	.
C[C@@H]1CCCCO[C@@H](CN(C)C(=O)CCCN(C)C)[C@H](C)CN([C@@H](C)CO)C(=O)c2cc(NC(=O)Nc3cccc4ccccc34)ccc2O1	0	7	13	14	3	.	?
COC(=O)c1sc(C(C)(C)C)cc1CS(=O)(=O)c1ccc(Cl)cc1	-31*	.	.	-7	.	1.6	-3.8
COc1cc(SC)ccc1C(=O)N(Cc1ccccc1)c1ccccn1	-19*	-4	1	-6	4	-7.6	-8.2
CCC(=O)Nc1ccc2c(c1)C(=O)N(C)C[C@@H](OC)[C@@H](C)CN(Cc1cncnc1)[C@@H](C)CO2	1	.	.	.	.	.	.
Fc1ccccc1C1CCN(Cc2nc(CC3CC3)no2)C1 (stereo not given)	-18*	.	.	-12	.	-2.5	-5.5
O=[N+]([O-])c1cccc(COc2ccc(CN3CCOCC3)cc2)c1	-17*	-3	-1	-7	2	-5	-8.8
COc1ccccc1C(C(C(=O)c1ccccc1)N1CCOCC1)N1CCOCC1 (stereo not given)	-14*	-1	-4	-99	7	-7.1	?
CC(Cc1ccccc1)NC(=O)CC(c1ccccc1)c1ccccc1O (stereo not given)	-39	0	1	-2	-6	.	.
Cc1nonc1C1CCCN1C(=O)c1cc(COc2ccc(F)cc2F)on1 (stereo not given)	-27*	.	.	-15	.	?	.
O=C(COC(=O)CCSc1ccc(F)cc1)NCc1ccc(F)cc1	-17*	0	0	-16	3	.	?
O=S(=O)(NOCc1ccc(Cl)cc1)c1ccc(Cl)cc1	-39*	-1	-11	-5	-4	6.8	-2.7
Cc1cccc(NC(=O)COc2cccc3c2CCNC3=O)c1	-18*	0	-2	3	0	-9.7	-10
C[C@H](CO)N1C[C@H](C)[C@@H](CN(C)C(=O)NC2CCCC2)OCc2cnnn2CCCC1=O	1	.	.	.	.	.	.
SMILES	Ecoli rRNA inh	Cneo AK release	RAD54 inh	RAD52 inh	PglD inh	AID977621	AID977628
CC(=O)Nc1cccc2c1O[C@H](CN(C)C(=O)OC(C)(C)C)[C@H](C)CN(C)C2=O	1	.	.	.	.	.	.
Cc1nc(S(=O)(=O)N2CCN(Cc3cccc(OCCO)c3)CC2)cn1C	.	55	-10	16	3	.	.
COc1ccccc1CNC(=O)COC(=O)Cc1c[nH]c2ccccc12	-4	1	-1	-1	1	.	.
Cn1c(=O)c2c(-c3ccccc3)n(-c3cc([N+](=O)[O-])ccc3N)cc2n(C)c1=O	-14*	0	-5	-6	0	-26	-21
CC1CCC(C(C)C)C(OCC(O)CN2CCCC(C)C2)C1 (stereo not given)	-22*	.	.	7	.	-7.1	?
CCn1c(SCC(=O)Nc2ccc(OC)cc2)nc2nc3c(cc2c1=O)CCCC3	-28*	7	3	-10	-2	0.3	?
C[C@@H]1CCCCO[C@@H](CN(C)C(=O)CCCN(C)C)[C@H](C)CN([C@H](C)CO)C(=O)c2cc(NC(=O)Nc3cccc4ccccc34)ccc2O1	0	-1	8	25	4	-5.5	?
CCN1CCN(c2nnc(-c3ccccc3)c3ccccc23)CC1	9	-5	2	-12	4	.	.
Cc1ccccc1C(=O)NNC(=S)NC(=O)c1cccnc1	-24	0	1	-8	-6	.	.
CN(C(=O)COc1ccccc1C(=O)NCCOc1ccccc1)c1ccccc1	-19*	.	.	0	.	-9.1	.
C=CCOC(=O)C1=C(C)NC(=S)NC1/C=C/c1ccccc1 (stereo not given)	.	5	5	.	3	.	.
O=C1CCCCn2cc(nn2)COC[C@H](c2ccccc2)N1	4	.	.	.	.	.	.
COc1cc(/C=N/NC(=O)c2ccccc2)ccc1O	15	.	.	-10	.	.	.
NC(=O)NCC#Cc1ccc2c(c1)[C@]1(C(=O)N2)[C@H](c2ccccc2OCCO)N2[C@H](c3ccccc3)[C@H](c3ccccc3)OC(=O)[C@H]2[C@@H]1C(=O)O	.	0	0	10	-3	.	.
COc1ccc(NS(=O)(=O)c2cccc3ccccc23)cc1	-39*	0	10	-6	-3	-22	.
CCOC(=O)C1CCN(C(=S)Nc2ccccc2)CC1	3	.	.	-8	.	.	.
